Test results taken from ChEMBL document CHEMBL2311315, “Radiosynthesis and evaluation of [¹¹C-carbonyl]-labeled carbamates as fatty acid amide hydrolase radiotracers for positron emission tomography” (J Med Chem, 2013).

Legend:
Hypothalamus [1] = assay: Biodistribution in Sprague-Dawley rat brain hypothalamus at 0.3 to 0.8 nmol, iv after 40 mins by gamma counting analysis; type: ADME, organism-based; settings: in vivo
Method in brief: (§1)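 Conscious male Sprague–Dawley rats (300–350 g), n = 5 per time point, received 30–60 MBq [11C]-radiotracer (70–170 GBq/μmol; 0.3–0.8 nmol) iv by tail vein in buffered saline with 0.5% Tween 80. Decapitated at 2 or 40 min. Dissected regions were weighed and gamma counted, decay-corrected to injection. Reported as SUV (%ID/g […]), mean ± SD.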

Cortex [2] = assay: Biodistribution in Sprague-Dawley rat brain cortex at 0.3 to 0.8 nmol, iv after 40 mins by gamma counting analysis; type: ADME, organism-based; settings: in vivo; method in brief: as §1
Cortex [3] = assay: Biodistribution in Sprague-Dawley rat brain cortex at 0.3 to 0.8 nmol, iv after 2 mins by gamma counting analysis; type: ADME, organism-based; settings: in vivo; method in brief: as §1
Hypothalamus [4] = assay: Biodistribution in Sprague-Dawley rat brain hypothalamus at 0.3 to 0.8 nmol, iv after 2 mins by gamma counting analysis; type: ADME, organism-based; settings: in vivo; method in brief: as §1
Cortex [5] = assay: Biodistribution in URB597-pretreated Sprague-Dawley rat brain cortex at 0.3 to 0.8 nmol, iv administered 30 mins after URB597-treatment measured after 40 mins by gamma counting analysis; type: ADME, organism-based; settings: in vivo
Method in brief: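 Rats received 2 mg/kg ip (2 mL/kg saline with Tween 80) of the FAAH inhibitor, or vehicle alone, 30 min before tracer. Tracer was 30–60 MBq iv by tail vein (0.3–0.8 nmol; buffered saline, 0.5% Tween 80), n = 5. Cortex was excised at 40 min, weighed, gamma counted and decay-corrected. Reported as SUV, mean ± SD. Compared with vehicle by Student's t test.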

Rattus norvegicus = assay: Biodistribution in URB597-pretreated Sprague-Dawley rat brain parenchyma at 0.3 to 0.8 nmol, iv administered 30 mins after […]-treatment measured after 60 mins by gamma counting analysis; type: ADME, organism-based; settings: in vivo, 1 h
Method in brief: (§2)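 Rats (n = 3–4) were injected iv with [11C]-radiotracer as in the biodistribution procedure. At various times, whole brain was homogenized and exhaustively extracted with aqueous acetonitrile. Extracted (unbound) and tissue-bound radioactivity were counted. Binding rate was fitted to a one-phase exponential association, Y = Ymax(1 − exp(−KX)). Blocking used ip pretreatment with the FAAH inhibitor.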

[6] = Half life in URB597-pretreated Sprague-Dawley rat brain parenchyma at 0.3 to 0.8 nmol, iv administered 30 mins after […]-treatment; type: ADME, organism-based; method in brief: as §2
Brain [7] = assay: Drug uptake in URB597-pretreated Sprague-Dawley rat brain parenchyma at 0.3 to 0.8 nmol, iv administered 30 mins after […]-treatment measured after 5 mins by gamma counting analysis; type: ADME, organism-based; settings: in vivo; method in brief: as §2
Brain [8] = assay: Drug uptake in URB597-pretreated Sprague-Dawley rat brain parenchyma at 0.3 to 0.8 nmol, iv administered 30 mins after […]-treatment measured after 40 mins by gamma counting analysis; type: ADME, organism-based; settings: in vivo; method in brief: as §2
[9] = molecular target: T1, Fatty-acid amide hydrolase 1 (Rattus norvegicus) (UniProt P97612); assay: Inhibition of FAAH-mediated [3H]anandamide hydrolysis in rat brain homogenate assessed as [3H]ethanolamine production at 1 nM incubated for 60 mins prior to substrate addition measured after 10 mins by liquid scintillation counting analysis relative to control; type: tissue-based
T1 sequence (whole entry): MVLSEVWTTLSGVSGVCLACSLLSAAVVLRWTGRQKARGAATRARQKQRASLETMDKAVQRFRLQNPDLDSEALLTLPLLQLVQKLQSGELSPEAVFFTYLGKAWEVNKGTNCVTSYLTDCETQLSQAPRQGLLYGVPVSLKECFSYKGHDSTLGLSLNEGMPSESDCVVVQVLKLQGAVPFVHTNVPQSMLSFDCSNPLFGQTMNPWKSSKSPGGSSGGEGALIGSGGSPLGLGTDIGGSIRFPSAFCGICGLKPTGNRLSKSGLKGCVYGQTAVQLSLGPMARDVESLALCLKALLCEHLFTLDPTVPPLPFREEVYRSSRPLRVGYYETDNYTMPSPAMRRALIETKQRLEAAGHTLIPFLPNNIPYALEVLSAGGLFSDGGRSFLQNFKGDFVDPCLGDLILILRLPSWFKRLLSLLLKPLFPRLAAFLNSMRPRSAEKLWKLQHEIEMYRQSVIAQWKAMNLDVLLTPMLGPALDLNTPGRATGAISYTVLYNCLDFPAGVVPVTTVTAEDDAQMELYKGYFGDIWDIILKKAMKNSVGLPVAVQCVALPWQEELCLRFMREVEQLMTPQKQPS
Method in brief: (§3)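 Rat brain homogenate (0.5 μg protein) preincubated with inhibitor 60 min, then 0.5 μM [3H]anandamide (ethanolamine-labelled) added and incubated a further 10 min at 37 °C. Reaction stopped with charcoal in 0.5 M HCl; aqueous [3H]ethanolamine counted by liquid scintillation with quench correction.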

[10] = molecular target: T1, Fatty-acid amide hydrolase 1 (Rattus norvegicus); assay: Inhibition of FAAH-mediated [3H]anandamide hydrolysis in rat brain homogenate assessed as [3H]ethanolamine production at 10 nM incubated for 60 mins prior to substrate addition measured after 10 mins by liquid scintillation counting analysis relative to control; type: tissue-based
Method in brief: as §3, with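 “correction. Values are % inhibition ± SEM, n = 3.” for “correction.”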

[11] = 1-octanol-phosphate buffer partition coefficient, log D of the compound at pH 7.4; type: physicochemical; settings: octanol/water
Method in brief: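 Radiotracer partitioned between 1-octanol and 0.02 M phosphate buffer, pH 7.4. Each determination replicated six times.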

[12] = molecular target: T1, Fatty-acid amide hydrolase 1 (Rattus norvegicus); assay: Inhibition of FAAH-mediated [3H]anandamide hydrolysis in rat brain homogenate assessed as [3H]ethanolamine production at 0.1 nM incubated for 60 mins prior to substrate addition measured after 10 mins by liquid scintillation counting analysis relative to control; type: tissue-based; method in brief: as §3
[13] = molecular target: T1, Fatty-acid amide hydrolase 1 (Rattus norvegicus); assay: Inhibition of FAAH-mediated [3H]anandamide hydrolysis in rat brain homogenate assessed as [3H]ethanolamine production at 100 nM incubated for 60 mins prior to substrate addition measured after 10 mins by liquid scintillation counting analysis relative to control; type: tissue-based
Method in brief: as §3, with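 “correction. Values are % inhibition ± SEM, n = 3.” for “correction.”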

[14] = Half life in phosphate buffer at pH 7.4 by HPLC analysis; type: physicochemical
Plasma = assay: Percentage unbound in human plasma after 10 mins by ultrafiltration method; type: ADME, cell-free
Method in brief: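 Human plasma from 6 blood samples was spiked with [11C]-radiotracer, held 10 min at ambient temperature, then ultrafiltered by centrifugation. Ultrafiltrate and plasma were counted and weighed. Binding to the device was corrected using pH 7.4 phosphate buffer in place of plasma.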

[15] = molecular target: T1, Fatty-acid amide hydrolase 1 (Rattus norvegicus); assay: Ratio of IC50 for FAAH in rat brain homogenate in the absence of preincubation phase to IC50 for FAAH in rat brain homogenate after 45 mins preincubation phase; type: tissue-based
[16] = molecular target: T2, Fatty-acid amide hydrolase 1 (Rattus norvegicus, UniProt P97612); assay: Inhibition of FAAH-mediated [3H]anandamide hydrolysis in rat brain homogenate assessed as [3H]ethanolamine production incubated for 90 mins prior to substrate addition measured after 10 mins by liquid scintillation counting analysis; type: tissue-based
T2 sequence (P97612 whole entry): T1 sequence (whole entry)
Method in brief: (§4)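 Rat brain homogenate (0.5 μg protein) preincubated with inhibitor at 37 °C for 45 or 90 min, eight concentrations over 0.1–30 nM or six over 1–50 nM. Then 0.5 μM [3H]anandamide added for a further 10 min at 37 °C. Charcoal/HCl stop; [3H]ethanolamine in aqueous phase counted by scintillation. pI50 ± value reported, converted to IC50.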

[17] = molecular target: T2, Fatty-acid amide hydrolase 1; assay: Inhibition of FAAH-mediated [3H]anandamide hydrolysis in rat brain homogenate assessed as [3H]ethanolamine production incubated for 45 mins prior to substrate addition measured after 10 mins by liquid scintillation counting analysis; type: tissue-based; method in brief: as §4

Row | Compound | SUV (Hypothalamus [1]) | Drug uptake (Cortex [2]) | SUV (Cortex [2]) | SUV (Cortex [3]) | SUV (Hypothalamus [4]) | SUV (Cortex [5]) | inhibition [9] | inhibition [10] | logD [11] | inhibition [12] | inhibition [13] | t1/2 [14] | other results
1 | O=[11C](NC1CCC1)Oc1ccc(O)c(-c2ccccc2)c1 | 1.48 | 80% | 3.37 | 2.68 | 1.81 | 0.23 |  |  |  |  |  |  | 
2 | O=[11C](NC1CCCC1)Oc1ccc(O)c(-c2ccccc2)c1 | 1.22 | 80% | 3.09 | 2.36 | 1.87 | 0.33 |  |  |  |  |  |  | Drug uptake (Rattus norvegicus): 90%; half-life [6]: 5.5 min; Drug uptake (Brain [7]): Not Active; Drug uptake (Brain [8]): Not Active
3 | O=C(NC1CCCCC1)Oc1cccc(C2=NCCO2)c1 |  |  |  |  |  |  | 31% | 97% | 3.01 | 0.2% | 99% | 5.1 h | 
4 | O=C(NC1CCC1)Oc1ccc(O)c(-c2ccccc2)c1 |  |  |  |  |  |  | 8% | 70% | 3.42 | -0.1% | 101% | 89 h | 
5 | CCCCCCN[11C](=O)Oc1ccc(O)c(-c2ccccc2)c1 | 1.25 | 80% | 2.49 | 1.63 | 1.21 | 0.27 |  |  |  |  |  |  | 
6 | CN1CCC(NC(=O)Oc2cccc(-c3ccccc3)c2)CC1 |  |  |  |  |  |  | 9% | 6% |  | 6% | 13% |  | 
7 | O=C(NC1CCCC1)Oc1cccc(C2=NCCO2)c1 |  |  |  |  |  |  | 4% | 40% | 2.35 | -2% | 99% | 4.6 h | 
8 | NC(=O)c1cccc(-c2cccc(O[11C](=O)NC3CCCCC3)c2)c1 | 0.51 | 80% | 0.94 | 0.79 | 0.47 | 0.17 |  |  |  |  |  |  | 
9 | CN1CCC(NC(=O)Oc2ccc(O)c(-c3ccccc3)c2)CC1 |  |  |  |  |  |  | -0.5% | 1% |  | 2% | 12% | 25 h | 
10 | O=C(NC1CCCC1)Oc1ccc(O)c(-c2ccccc2)c1 |  |  |  |  |  |  | 15% | 80% | 2.8 | -8% | 99% | 138 h | 
11 | NC(=O)c1cccc(-c2cccc(OC(=O)NC3CCCCC3)c2)c1 [URB-597] |  |  |  |  |  |  |  |  | 3.61 |  |  | 19 h | Fu (Plasma): 0.48%
12 | CN1CCC(NC(=O)Oc2cccc(C3=NCCO3)c2)CC1 |  |  |  |  |  |  | 12% | 3% |  | 6% | 8% | 0.8 h | 
13 | O=C(NC1CCCCC1)Oc1ccc(O)c(-c2ccccc2)c1 |  |  |  |  |  |  | 4% | 69% | 2.85 | -2% | 101% | 121 h | Ratio IC50 [15]: 4; IC50 [16]: 4.9 nM; Fu (Plasma): 0.75%; IC50 [17]: 9.4 nM
14 | CCCCCCNC(=O)Oc1ccc(O)c(-c2ccccc2)c1 |  |  |  |  |  |  | 44% | 97% | 3.67 | 9% | 100% | 77 h | Fu (Plasma): 0.35%
15 | O=[11C](NC1CCCCC1)Oc1ccc(O)c(-c2ccccc2)c1 | 1.14 | 80% | 2.49 | 2.4 | 1.61 | 0.36 |  |  |  |  |  |  | Drug uptake (Rattus norvegicus): 90%; half-life [6]: 6.6 min
16 | CCCCCCNC(=O)Oc1cccc(C2=NCCO2)c1 |  |  |  |  |  |  | 74% | 100% | 3.33 | 9% | 100% | 8.7 h | Ratio IC50 [15]: 4; IC50 [16]: 0.55 nM; IC50 [17]: 1.2 nM
